Experimental data: article PMC12804367 (ESMO Open, 2025)

Columns and labels:
[1] = test system: patients with advanced or metastatic solid tumors; assay: Safety, tolerability and DLTs; type: in vivo, human
Method in brief: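 3 + 3 escalation starting at 16 mg/day once daily or 24 mg/day intermittent (4 days on/3 days off) in 21-day cycles. AEs graded by CTCAE v5.0. DLTs were selected lab abnormalities or AEs at least possibly drug-related during cycle 1, assessed in patients with a DLT or ≥80% of planned doses taken.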

[2] = test system: refractory gastrointestinal cancers / advanced solid tumors; conditions: cited from earlier work
[3] = test system: advanced or metastatic solid tumors; assay: Antitumor activity per RECIST v1.1; type: in vivo, human
Method in brief: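 Open-label, single-arm, 3 + 3 dose-escalation lead-in. Adults with advanced or metastatic solid tumors that had progressed on standard therapy and had ≥1 lesion per RECIST v1.1. Test compound given once daily (16 or 20 mg) or 4 days on/3 days off (24 or 28 mg) in 21-day cycles until progression or toxicity. Response, DCR and PFS were assessed in all dosed patients, with 95% CI.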

[4] = Japanese phase I study; cited from earlier work
[5] = dose escalation intermittent 28 mg (n = 3)
[6] = dose escalation intermittent total (n = 7), any grade
[7] = dose escalation intermittent total (n = 7), grade ≥3
[8] = dose escalation o.d. 16 mg (n = 3)
[9] = dose escalation o.d. 20 mg (n = 6)
[10] = dose escalation o.d. total (n = 9), any grade
[11] = dose escalation o.d. total (n = 9), grade ≥3
[12] = two intermittent dosing groups (n = 7)
[13] = one patient, germline PTEN mutation, metaplastic breast cancer, 20 mg o.d.

C[C@]1(O)C[C@@](N)(c2ccc(-c3nc4n(c3-c3ccccc3)COc3ccncc3-4)cc2)C1 [TAS-117]
TRAE: Rash ([1]; dose escalation intermittent 24 mg (n = 4)): 2 (50.0) n (%)
Patients with any TRAE [1, 5]: 3 (100) n (%)
TRAE: Decreased appetite [1, 5]: 2 (66.7) n (%)
TRAE: Fatigue [1, 5]: 2 (66.7) n (%)
TRAE: Hyperglycemia [1, 5]: 2 (66.7) n (%)
TRAE: Pruritus [1, 5]: 2 (66.7) n (%)
TRAE: Rash [1, 5]: 2 (66.7) n (%)
TRAE: Rash maculopapular [1, 5]: 1 (33.3) n (%)
TRAE: Stomatitis [1, 5]: 3 (100) n (%)
Patients with any TRAE [1, 6]: 5 (71.4) n (%)
TRAE: Decreased appetite [1, 6]: 2 (28.6) n (%)
TRAE: Diarrhea [1, 6]: 1 (14.3) n (%)
TRAE: Fatigue [1, 6]: 4 (57.1) n (%)
TRAE: Hyperglycemia [1, 6]: 3 (42.9) n (%)
TRAE: Nausea [1, 6]: 1 (14.3) n (%)
TRAE: Pruritus [1, 6]: 4 (57.1) n (%)
TRAE: Rash [1, 6]: 4 (57.1) n (%)
TRAE: Rash maculopapular [1, 6]: 1 (14.3) n (%)
TRAE: Stomatitis [1, 6]: 3 (42.9) n (%)
Patients with any TRAE [1, 7]: 3 (42.9) n (%)
TRAE: Hyperglycemia [1, 7]: 1 (14.3) n (%)
TRAE: Rash [1, 7]: 1 (14.3) n (%)
TRAE: Rash maculopapular [1, 7]: 1 (14.3) n (%)
TRAE: Stomatitis [1, 7]: 2 (28.6) n (%)
Patients with any TRAE [1, 8]: 2 (66.7) n (%)
TRAE: Hyperglycemia [1, 8]: 1 (33.3) n (%)
TRAE: Rash [1, 8]: 2 (66.7) n (%)
Patients with any TRAE [1, 9]: 6 (100) n (%)
TRAE: Decreased appetite [1, 9]: 1 (16.7) n (%)
TRAE: Diarrhea [1, 9]: 2 (33.3) n (%)
TRAE: Fatigue [1, 9]: 2 (33.3) n (%)
TRAE: Hyperglycemia [1, 9]: 1 (16.7) n (%)
TRAE: Nausea [1, 9]: 1 (16.7) n (%)
TRAE: Pruritus [1, 9]: 1 (16.7) n (%)
TRAE: Rash [1, 9]: 4 (66.7) n (%)
TRAE: Rash maculopapular [1, 9]: 1 (16.7) n (%)
Patients with any TRAE [1, 10]: 8 (88.9) n (%)
TRAE: Decreased appetite [1, 10]: 1 (11.1) n (%)
TRAE: Diarrhea [1, 10]: 2 (22.2) n (%)
TRAE: Fatigue [1, 10]: 2 (22.2) n (%)
TRAE: Hyperglycemia [1, 10]: 2 (22.2) n (%)
TRAE: Nausea [1, 10]: 1 (11.1) n (%)
TRAE: Pruritus [1, 10]: 1 (11.1) n (%)
TRAE: Rash [1, 10]: 6 (66.7) n (%)
TRAE: Rash maculopapular [1, 10]: 1 (11.1) n (%)
Patients with any TRAE [1, 11]: 5 (55.6) n (%)
TRAE: Fatigue [1, 11]: 1 (11.1) n (%)
TRAE: Rash [1, 11]: 2 (22.2) n (%)
TRAE: Rash maculopapular [1, 11]: 1 (11.1) n (%)
Patients who experienced a DLT ([1]; dose-escalation part, assessable patients (n = 16), cycle 1): three
TEAEs leading to death ([1]; either dosing regimen): No TEAEs leading to death
Patients with dose interruption due to an AE ([1]; intermittent dosing groups): 57.1%
Patients with dose reductions due to an AE ([1]; intermittent dosing groups): 42.9%
Patients with treatment discontinued due to a TRAE ([1]; intermittent dosing groups, grade 3 skin exfoliation at 28 mg): 14.3%
Patients with treatment-related serious AEs ([1]; o.d. dosing groups, all at 20 mg o.d.): three
Patients with AEs leading to dose interruptions ([1]; o.d. dosing regimen): 66.7%
Patients with AEs leading to dose reductions ([1]; o.d. dosing regimen): 0%
TRAE: Diarrhea ([1]; o.d. dosing regimen (n = 9)): 22.2%
TRAE: Fatigue ([1]; o.d. dosing regimen (n = 9)): 22.2%
TRAE: Hyperglycemia ([1]; o.d. dosing regimen (n = 9)): 22.2%
TRAE: Rash ([1]; o.d. dosing regimen (n = 9)): 66.7%
Grade ≥3 TRAE: stomatitis [1, 12]: 28.6%
Grade ≥3 TRAEs [1, 12]: 42.9%
TRAE: Decreased appetite [1, 12]: 28.6%
TRAE: Fatigue [1, 12]: 57.1%
TRAE: Hyperglycemia [1, 12]: 42.9%
TRAE: Pruritus [1, 12]: 57.1%
TRAE: Rash [1, 12]: 57.1%
TRAE: Stomatitis [1, 12]: 42.9%
Patients who achieved a partial response ([2]; PIK3CA-mutant ovarian cancer): 1 patient
Antitumor activity and toxicity ([2]; patients with refractory gastrointestinal cancers): limited antitumor activity and manageable toxicity
Median PFS ([3]; all cohorts, 95% CI 1.3-3.5 months): 2.7 months
DCR ([3]; all patients, 95% CI 18.4% to 67.1%): 41.2%
Patients with stable disease as best response ([3]; o.d. dosing, all at 20 mg): three
Best overall response [3, 13]: stable disease
Duration of stable disease / treatment, ongoing at data cut-off [3, 13]: 19.1 months
Duration of stable disease / treatment as of manuscript drafting ([3]; one patient, germline PTEN mutation, metaplastic breast cancer, ongoing): > 3 years
Objective response (RECIST v1.1, investigator assessment) ([3]; patients assessed, n = 15, dose escalation (all-comers)): None and no patients having a confirmed response
Accumulation of Cmax and AUC0-24 [4]: threefold to fourfold
